Eight molecules from ChEMBL document CHEMBL1152668, “Synthesis, reactivity and biological evaluation of novel halogenated tripentones” (Bioorg Med Chem, 2009) can be followed below.

By IC50 is commonly meant the concentration that inhibits the measured activity by half.

SMILES strings stand for the structures. The source made the active and inactive calls. The calls are words filed in the database; no cut-off is given here.

Data set [1] concerns KB. Nature of the data set: Growth inhibition of human KB cells at 1 uM after 72 hrs by MTS assay. The format is functional. As to conditions: read-out: GI. On the technique in general: Tetrazolium dyes change colour on reduction, which living cells bring about.
The test system of data set [2] is KB. Put plainly: Growth inhibition of human KB cells at 10 uM after 72 hrs by MTS assay. Type of data set: functional. To be noted: read-out: GI.
A further data set deals with L1210. Put plainly: Cytotoxicity against mouse L1210 cells after 72 hrs by MTS assay. The format is functional, cell-based. As to conditions: L1210, 72 h.
Data set [3] concerns KB. Put plainly: Cytotoxicity against human KB cells at 0.05 to 1000 nM after 72 hrs by MTS assay. The format is functional, cell-based. Put shortly: (§1)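 Cells maintained in D-MEM with 10% fetal calf serum, penicillin, streptomycin and fungizone under 5% CO2. Plated in 96-well plates and dosed 24 h later with compound in DMSO, 0.05 nM to 1 µM, with 1% DMSO vehicle controls. After 72 h, MTS added for 3 h at 37 °C and A490 read. Inhibition = (1 − OD treated/OD control)×100; IC50 from separate duplicates.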

In the next data set the test system is HCT-15. Nature of the data set: Cytotoxicity against human HCT15 cells at 0.05 to 1000 nM after 72 hrs by MTS assay. The format is functional, cell-based. Put shortly: (§2)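 Cultured in RPMI medium under 5% CO2, then seeded in 96-well plates and treated 24 h later with DMSO solutions at 0.05 nM–1 µM, with 1% DMSO vehicle controls. After 72 h exposure, MTS incubated 3 h at 37 °C and absorbance read at 490 nm. Inhibition = (1 − OD490 treated/OD490 control)×100; IC50 from separate duplicate experiments.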

In the next data set the test system is HL-60. Nature of the data set: Cytotoxicity against human HL60 cells at 0.05 to 1000 nM after 72 hrs by MTS assay. The format is functional, cell-based. Put shortly:
as §2

In a further data set the test system is Vero. Put plainly: Cytotoxicity against african green monkey Vero cells at 0.05 to 1000 nM after 72 hrs by MTS assay. The format is cell-based. To be noted: chlorocebus sabaeus, 1 µM. Put shortly: as §1
Another data set deals with MCF7. Nature of the data set: Cytotoxicity against human MCF7 cells at 0.05 to 1000 nM after 72 hrs by MTS assay. The format is functional, cell-based. Put shortly: as §2
The test system of the next data set is HCT-116. Nature of the data set: Cytotoxicity against human HCT116 cells at 0.05 to 1000 nM after 72 hrs by MTS assay. The format is functional, cell-based. A digest of the protocol: as §2
The test system of another data set is MRC5. Put plainly: Cytotoxicity against human MRC5 cells at 0.05 to 1000 nM after 72 hrs by MTS assay. The format is cell-based. As to conditions: mrc5, 72 h, 1 µM. Put shortly:
as §1

With `COC(=O)/C=C/c1cc2n(c1)-c1c(-c3ccc(OC)c(O)c3)csc1C2=O`, the inhibition of growth at 1 µM with KB [1] came out at 3%. The inhibition of growth at 10 µM in the data set on KB [2] was 1%.
In the case of `COc1ccc(-c2csc3c2-n2cc(Br)cc2C3=O)cc1O`, in the data set on KB [1], the inhibition of growth at 1 µM was determined as 94%. Moreover, the inhibition of growth at 10 µM with KB [2] was 94%. The same molecule had a concentration for half-maximal inhibition (IC50) in the data set on L1210 of 17 nM.
Take `COc1ccc(-c2csc3c2-n2cc(-c4cc(OC)c(OC)c(OC)c4)cc2C3=O)cc1O`: in the data set on KB [2], the inhibition of growth at 10 µM was 35%.
Take `COc1ccc(-c2csc3c2-n2cc(-c4ccc(OC)c(OC)c4)cc2C3=O)cc1O`: the inhibition of growth at 1 µM with KB [1] came to 15%. Moreover, in the data set on KB [2], the inhibition of growth at 10 µM turned out to be 97%.
Turning to `COc1ccc(-c2cc3n(c2)-c2c(-c4ccc(OC)c(O)c4)csc2C3=O)cc1`, the inhibition of growth at 1 µM in the data set with KB [1] stood at 94%. Also, the inhibition of growth at 10 µM in the data set on KB [2] was 98%. In the data set with L1210, this molecule came in with a half-inhibitory concentration (IC50) of 113 nM.
`COc1ccc(-c2cc3n(c2)-c2c(-c4ccc(OC)c(O)c4)csc2C3=O)cc1O`: the inhibition of growth at 1 µM in the data set on KB [1] stood at 15%. For the same molecule, in the data set on KB [2], the inhibition of growth at 10 µM is 90%.
For `COc1ccc(-c2csc3c2-n2cc(-c4cccnc4)cc2C3=O)cc1O` the same measures were 20% and 64%.
On to `COc1ccc(-c2csc3c2-n2cccc2C3=O)cc1O`, for which the inhibition of growth at 1 µM with KB [1] was determined as 86%. Also, the outcome with KB [3], with HCT-15, in the data set on HL-60, in the data set on MCF7 and in the data set on HCT-116 was Active. Besides, the inhibition of growth at 10 µM in the data set with KB [2] came to 86%. The Activity result in the data set with Vero and in the data set with MRC5 was “Non-toxic” each time. Moreover, in the data set with L1210, the 50% inhibitory concentration (IC50) is 4 nM.
